The record followed here is ChEMBL document CHEMBL4138250, “Regioselective IBX-Mediated Synthesis of Coumarin Derivatives with Antioxidant and Anti-influenza Activities” (J Nat Prod, 2017).

Structures are written as SMILES. Converted amounts (≈) assume the structure as drawn. Where only a bound is given, the exact number is not on record here.

The nature of data set [1]: Antioxidant activity assessed as DPPH radical scavenging activity incubated for 30 mins under dark condition. Format: functional. The method in brief: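 Compounds serially diluted in EtOH (0.01−100 mg/mL) and added to freshly prepared DPPH (6 × 10−5 M in EtOH). Mixture shaken, kept 30 min in the dark, then absorbance read at 517 nm against a solvent blank. % scavenging is relative to a DPPH-only control, corrected for sample colour without DPPH. IC50 is the concentration giving 50% inhibition; triplicate runs.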
In general terms: The DPPH test is a chemical assay of radical scavenging.

In data set [2] the test system is A549. The experiment in a line: Cytotoxicity against human A549 cells assessed as reduction in cell viability up to 120 ug/ml after 24 hrs by microscopic analysis. Format: cell-based. To be noted: a549, 24 h. The gist of the method:
(§1)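 A549 cells seeded at 2 × 10^5/mL; after 24 h, exposed to compounds at 10−120 μg/mL for a further 24 h. Viability assessed by microscopic examination, Trypan blue (0.02%) exclusion and MTT reduction. Cytotoxicity expressed as % reduction in viable cells relative to cultures treated with DMSO alone.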

For data set [3], the system named is A549. The data set can be described thus: Cytotoxicity against human A549 cells assessed as reduction in cell viability up to 120 ug/ml after 24 hrs by tryphan blue exclusion assay. To be noted: a549, 24 h. The data set is classed as cell-based. The method in brief:
as §1

In data set [4] the test system is A549. The experiment in a line: Cytotoxicity against human A549 cells assessed as reduction in cell viability up to 120 ug/ml after 24 hrs by MTT assay. The data set is classed as cell-based. To be noted: a549, 24 h. The method in brief:
as §1
(Formazan colour is commonly taken as a measure of viable cells.)

The test system of data set [5] is Influenza A virus. The experiment in a line: Antiviral activity against Influenza A virus (A/Puerto Rico/8/34(H1N1)) infected in A549 cells assessed as reduction in viral titer after 24 to 48 hrs by hemagglutination test. Format: functional, organism-based. To be noted: A/Puerto Rico/8/1934(H1N1). The method in brief:
(§2)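 Confluent A549 monolayers (DMEM, 10% FBS) infected with PR8 at MOI 0.0001 for 1 h at 37 °C, PBS-washed, then kept in 2% FBS medium. Compounds in DMSO were diluted in DMEM to final 30, 40, 60, 80 or 120 μg/mL, added after adsorption and kept to the end. DMSO was at most 0.2%, with matching DMSO-treated controls and mock infection. Supernatant HAU read at 24 and 48 h with human type 0 Rh+ erythrocytes.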

Data set [6] deals with Influenza A virus. The data set can be described thus: Antiviral activity against Influenza A virus (A/Puerto Rico/8/34(H1N1)) infected in A549 cells assessed as reduction in viral titer at 120 ug/ml after 24 to 48 hrs by hemagglutination test relative to control. Format: functional, A/Puerto Rico/8/1934(H1N1). On the set-up: scale not given: the % may be the effect or the level left. The gist of the method: as §2

Usually IC50 stands for the concentration at which inhibition is half-maximal. For the compound `O=c1ccc2cc(O)c(O)c(O)c2o1`, the figures for the IC50 in data set [1] and in data set [5] were 8700 mg/L (≈ 44.8 mM) and 69.9 mg/L (≈ 0.36 mM), respectively. Further, the Activity entry in data set [2] is “Non-Toxic”; in data set [3], “Non-Toxic”; in data set [4], “Non-Toxic”; in data set [5] it was “Dose-dependent effect”.

As to `O=c1ccc2c(O)c(O)ccc2o1`, the Activity result in data set [2] was “Non-Toxic”; in data set [3], “Non-Toxic”; in data set [4], “Non-Toxic”; in data set [5] it was “Dose-dependent effect”; in data set [6], 50%. The IC50 in data set [5] came to 106 mg/L (≈ 0.598 mM).

As to `O=c1ccc2cc(O)c(O)cc2o1` [ESCULETIN], the concentration for half-maximal inhibition (IC50) in data set [1] turned out to be 37700 mg/L (≈ 212 mM).

As for `O=c1ccc2ccc(O)c(O)c2o1` [DAPHNETIN], the IC50 in data set [1] is 27200 mg/L (≈ 153 mM); in data set [5], 146 mg/L (≈ 0.818 mM).

Take `Nc1ccc2c(C(F)(F)F)cc(=O)oc2c1`: the Activity entry in data set [2] is “Non-Toxic”; in data set [3], “Non-Toxic”; in data set [4], “Non-Toxic”; in data set [5], “Dose-dependent effect”. Moreover, the IC50 in data set [5] came out at 51 mg/L (≈ 0.223 mM).

In the case of `O=c1cc(O)c2ccc(O)c(O)c2o1`, the IC50 in data set [1] was found to be 24100 mg/L (≈ 124 mM).

Consider `Cc1cc(=O)oc2c(O)c(O)ccc12` [4-METHYLDAPHNETIN], for which the IC50 in data set [1] was 22000 mg/L (≈ 114 mM); in data set [5], 91.5 mg/L (≈ 0.476 mM). Further, the Activity entry in data set [2] was “Non-Toxic”; in data set [3] it was “Non-Toxic”; in data set [4] it was “Non-Toxic”; in data set [5], “Dose-dependent effect”.

In the case of `O=c1ccc2ccc(O)cc2o1` [UMBELLIFERONE], the values for the IC50 in data set [1] and in data set [5] were greater than 200000 mg/L and 110 mg/L (≈ 0.678 mM), respectively. Further, the Activity entry in data set [2] is “Non-Toxic”; in data set [3], “Non-Toxic”; in data set [4], “Non-Toxic”; in data set [5] it was “Dose-dependent effect”; in data set [6] it was 50%.

For the compound `O=c1ccc2cc(O)ccc2o1` [6-HYDROXYCOUMARIN], the IC50 in data set [1] was greater than 200000 mg/L; in data set [5], 110 mg/L (≈ 0.678 mM). Further, the Activity result in data set [2] was “Non-Toxic”; in data set [3], “Non-Toxic”; in data set [4], “Non-Toxic”; in data set [5], “Dose-dependent effect”; in data set [6], 50%.

As to `O=c1ccc2c(O)c(O)c(O)cc2o1`, the IC50 in data set [1] amounted to 2500 mg/L (≈ 12.9 mM); in data set [5] it was 47.9 mg/L (≈ 0.247 mM). Also, the Activity entry in data set [2] was “Non-Toxic”; in data set [3], “Non-Toxic”; in data set [4], “Non-Toxic”; in data set [5], “Dose-dependent effect”.

Take `Nc1ccc2c(C(F)(F)F)cc(=O)oc2c1O`: the results for the IC50 in data set [1] and in data set [5] were 9300 mg/L (≈ 37.9 mM) and 47.8 mg/L (≈ 0.195 mM), respectively. Besides, the Activity entry in data set [2] is “Non-Toxic”; in data set [3] it was “Non-Toxic”; in data set [4] it was “Non-Toxic”; in data set [5], “Dose-dependent effect”.

`COc1cc2ccc(=O)oc2c(O)c1O` [FRAXETIN]: the IC50 in data set [1] amounted to 39200 mg/L (≈ 188 mM).
